Active and inactive are the calls of the source. The calls are words filed in the database; no cut-off is given here. Some results are limits rather than exact numbers.

System in the first data set: not listed separately
Put plainly: Ratio of drug level in brain to plasma in mouse at 30 mg/kg, po measured at 6 hrs post dose. Particulars: read-out: BPR. Type of data set: ADME, organism-based. A digest of the protocol: (§1)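 Single oral dose of 30 mg/kg; brain (mouse, rat) and rat CSF Aβ42 and Aβ37 measured 6 h post-dose, expressed relative to vehicle; total and free brain drug levels and brain:plasma ratio taken at the same time.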
As for `COc1nc(C2=NOC[C@H](c3cc4ccccc4s3)N2)ccc1-n1cnc(C)c1`, the Kp at 6 h is 2.8.

System in the next data set: not listed separately
Put plainly: Total drug level in mouse brain at 30 mg/kg, po measured at 6 hrs post dose. Type of data set: ADME, organism-based. The following applies: read-out: Drug uptake. A digest of the protocol: as §1
Turning to `COc1nc(C2=NOC[C@H](c3cc4ccccc4s3)N2)ccc1-n1cnc(C)c1`, the concentration at 6 h came out at 30.2 µM.

Target in another data set: not listed separately
Put plainly: Modulation of gamma-secretase (unknown origin). The arrangement: species or system Homo sapiens.
Conditions: not given
The compound `COc1cc(N2CCC(C(=O)N3CCC[C@@H](Oc4ccc(Cl)cc4C(F)(F)F)C3)CC2)ccn1` displayed an EC50 of 35 nM.

The test system of the next data set is Mus musculus. Put plainly: Reduction in amyloid beta 42 levels in mouse brain at 90 mg/kg, po measured at 6 hrs post dose by ELISA. Type of data set: functional.
Conditions: not given
The method, boiled down: (§2)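 Mice dosed 90 mg/kg; brain Aβ42 lowering, total brain drug concentration and brain:plasma ratio measured 6 hours post-dose.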
For orientation: ELISA stands for enzyme-linked immunosorbent assay.
On to `COc1nc(C2=NOC[C@@H]3[C@H](Oc4ccc(Cl)cc4C(F)(F)F)CCCN23)ccc1-n1cnc(C)c1`, for which 90 mg/kg produced 32% inhibition in vivo.

System in a further data set: not listed separately
The data set can be described thus: Modulation of gamma-secretase in human H4 cells expressing human APP751 assessed as inhibition of amyloid beta 42 production incubated overnight by sandwich ELISA. Type of data set: cell-based.
Conditions: not given
The method, boiled down: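 Aβ42 EC50 in H4 cells overexpressing WT human APP751; each value is the average of n > 2 assays, each run in duplicate.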
With `COc1nc(C2=NOCC3CN(c4ccc(Cl)cc4C(F)(F)F)CCN23)ccc1-n1cnc(C)c1` (single isomer, unassigned; (-)), the EC50 was determined as 307 nM. On the same count and under the same terms, next, `COc1nc(C2=NOCC3CN(c4ccc(Cl)cc4C(F)(F)F)CCN23)ccc1-n1cnc(C)c1` (single isomer, unassigned; (+)): 64 nM.

The data set is the same for the next values; noted with them: Homo sapiens.
Take `COc1nc(C2=NOC[C@@H]3[C@H](Oc4ccc(F)cc4C)CCCN23)ccc1-n1cnc(C)c1`: the EC50 was found to be 197 nM. Same read-out and setting: then `COc1nc(C2=NOC[C@H](COc3ccc(F)cc3C)N2)ccc1-n1cnc(C)c1`, with 51 nM. On the same count and under the same terms, next, `COc1nc(C2=NOC[C@H](COc3ccc(F)cc3C)N2)ccc1-c1ocnc1C`: 1360 nM; `COc1nc(C2=NOC[C@H](COc3ccc(F)cc3C)N2)ccc1-c1cnn(C)c1`: 604 nM; `COc1cc(C2=NOC[C@H](COc3ccc(Cl)cc3C(F)(F)F)N2)ccc1-n1cnc(C)c1`: 109 nM. Still for that read-out and setting: next, `COc1nc(C2=NOC[C@H](COc3ccc(F)cc3C)N2)ccc1-c1ccnc(C)c1`: 98 nM. For the compound `COc1nc(C2=NOC[C@H](COc3ccc(F)cc3C)N2)ccc1-c1cnc(C)s1`, the EC50 stood at 1270 nM. Same read-out and setting: then `COc1cc(C2=NOC[C@H](COc3ccc(Cl)cc3C(F)(F)F)N2C)ccc1-n1cnc(C)c1`, with 113 nM; and `COc1nc(C2=NOC[C@H](COc3ccc(Cl)cc3C(F)(F)F)N2)ccc1-n1cnc(C)c1`, with 27 nM. The same measure, in the same setting: next, `COc1cc(C2=NOC[C@@H](COc3ccc(F)cc3C)N2)ccc1-c1ccnc(C)c1`: 6450 nM; `COc1nc(C2=NOC[C@H](c3cc4ccccc4s3)N2)ccc1-n1cnc(C)c1`: 8 nM. As for `COc1cc(C2=NOC[C@H](COc3ccc(F)cc3C)N2)ccc1-n1cnc(C)c1`, the EC50 came out at 230 nM. The same measure, in the same setting: next, `COc1nc(C2=NOC[C@@H]3[C@H](Oc4ccc(F)cc4C)CCCN23)ccc1-c1ccnc(C)c1`: 240 nM. Turning to `COc1cc(C2=NOC[C@H](COc3ccc(F)cc3C)N2)ccc1-c1ccnc(C)c1`, the EC50 came out at 109 nM. Turning to `COc1cc(C2=NOC[C@@H](COc3ccc(F)cc3C)N2)ccc1-n1cnc(C)c1`, the half-maximal effective concentration (EC50) worked out at 2890 nM. Same read-out and setting: then `COc1nc(C2=NOC[C@H](COc3ccc(F)cc3C)N2)ccc1-n1cnc(Cl)c1`, with 72 nM; and `COc1nc(C2=NOC[C@@H]3[C@H](Oc4ccc(Cl)cc4C(F)(F)F)CCCN23)ccc1-n1cnc(C)c1`, with 15 nM; and `COc1cc(C2=NOC[C@H](COc3ccc(Cl)cc3C(F)(F)F)N2)ccc1-c1ccnc(C)c1`, with 249 nM. As for `COc1nc(C2=NOC[C@H]3[C@@H](Oc4ccc(F)cc4C)CCCN23)ccc1-n1cnc(C)c1`, the EC50 was > 3000 nM.

System in a further data set: not listed separately
Put plainly: Total drug uptake in mouse brain at 90 mg/kg, po measured at 6 hrs post dose. Type of data set: ADME, organism-based. Particulars: read-out: Drug uptake. The method, boiled down: as §2
As for `COc1nc(C2=NOC[C@@H]3[C@H](Oc4ccc(Cl)cc4C(F)(F)F)CCCN23)ccc1-n1cnc(C)c1`, the concentration at 6 h was 36 µM.

Another data set deals with Brain. The data set can be described thus: Unbound drug level in mouse brain at 30 mg/kg, po measured at 6 hrs post dose. The class given is ADME, organism-based. Particulars: in vivo. A digest of the protocol:
as §1
`COc1nc(C2=NOC[C@H](c3cc4ccccc4s3)N2)ccc1-n1cnc(C)c1`: the “Drug uptake(free)” value is recorded as 76 nM.

The subject of another data set is Mus musculus. Put plainly: Reduction in amyloid beta 42 levels in mouse brain at 30 mg/kg, po measured at 6 hrs post dose by ELISA. The class given is functional.
Conditions: not given
A digest of the protocol: as §1
Regarding `COc1cc(C2=NOC[C@H](COc3ccc(Cl)cc3C(F)(F)F)N2)ccc1-n1cnc(C)c1`, the outcome was inactive. Still for that read-out and setting: next, `COc1cc(C2=NOC[C@H](COc3ccc(Cl)cc3C(F)(F)F)N2C)ccc1-n1cnc(C)c1`: “inactive”. Consider `COc1nc(C2=NOC[C@H](COc3ccc(Cl)cc3C(F)(F)F)N2)ccc1-n1cnc(C)c1`, for which the result was inactive.

Turning to `COc1cc(C2=NOC[C@@H](COc3ccc(F)cc3C)N2)ccc1-c1ccnc(C)c1`, the outcome was inactive. For the compound `COc1nc(C2=NOC[C@H](c3cc4ccccc4s3)N2)ccc1-n1cnc(C)c1`, the inhibition in vivo at 30 mg/kg was 34%.

Consider `COc1cc(C2=NOC[C@H](COc3ccc(F)cc3C)N2)ccc1-n1cnc(C)c1`, for which the outcome was inactive. On the same count and under the same terms, then `COc1cc(C2=NOC[C@H](COc3ccc(F)cc3C)N2)ccc1-c1ccnc(C)c1`, with “inactive”. As to `COc1cc(C2=NOC[C@@H](COc3ccc(F)cc3C)N2)ccc1-n1cnc(C)c1`, the outcome was inactive.

For `COc1cc(C2=NOC[C@H](COc3ccc(Cl)cc3C(F)(F)F)N2)ccc1-c1ccnc(C)c1`, the outcome was inactive.

System in a further data set: not listed separately
The data set can be described thus: Ratio of drug level in brain to plasma in mouse at 90 mg/kg, po measured at 6 hrs post dose. The class given is ADME, organism-based. Particulars: read-out: BPR. The method, boiled down:
as §2
As to `COc1nc(C2=NOC[C@@H]3[C@H](Oc4ccc(Cl)cc4C(F)(F)F)CCCN23)ccc1-n1cnc(C)c1`, the Kp at 6 h amounted to 0.6.

System in the next data set: not listed separately
Put plainly: Unbound intrinsic clearance in rat hepatocytes. Type of data set: ADME, cell-based, Hepatocyte.
Conditions: not given
On to `COc1nc(C2=NOC[C@H](COc3ccc(F)cc3C)N2)ccc1-n1cnc(C)c1`, for which the CL free is 114.4 L/h/kg.

Consider `COc1nc(C2=NOC[C@H](COc3ccc(F)cc3C)N2)ccc1-c1ccnc(C)c1`, for which the CL free amounted to 195.5 L/h/kg.

Turning to `COc1nc(C2=NOC[C@H](COc3ccc(Cl)cc3C(F)(F)F)N2)ccc1-n1cnc(C)c1`, the CL free is 229.8 L/h/kg. On the same count and under the same terms, then `COc1nc(C2=NOC[C@H](c3cc4ccccc4s3)N2)ccc1-n1cnc(C)c1`, with 25.8 L/h/kg; and `COc1nc(C2=NOC[C@H](COc3ccc(F)cc3C)N2)ccc1-n1cnc(Cl)c1`, with 246.3 L/h/kg. `COc1nc(C2=NOC[C@@H]3[C@H](Oc4ccc(Cl)cc4C(F)(F)F)CCCN23)ccc1-n1cnc(C)c1`: the CL free came out at 255.1 L/h/kg.

For orientation: EC50 means the concentration giving half of the maximal effect. In general, inhibition in vivo refers to how much of the control response was suppressed.

These data come from ChEMBL document CHEMBL4007439, “Design, Synthesis, and Evaluation of a Novel Series of Oxadiazine Gamma Secretase Modulators for Familial Alzheimer's Disease” (J Med Chem, 2017).
